Assay results pooled from the literature.
Protocols differ between the studies behind these lines.
Effect on: metabolic stability

C[C@H](C(=O)NC1Cc2ccccc2C1)c1ccccc1
microsomal CLint (rat, liver microsomes; 1 µM): > 200 µL/min/mg

CC(=O)c1cccc(OCc2cc(C(=O)N(C)[C@@H](C)c3ccccn3)no2)c1
scaled CLint (rat, liver microsomes): 770 mL/min/kg

O=c1[nH]c(=S)n(Cc2ccc(Cl)cc2CNCC(F)(F)F)c2cc[nH]c12
hepatocyte CLint (rat, hepatocytes): 30 µL/min/10⁶ cells

C[C@H](C(=O)NC1Cc2ccccc2C1)c1ccc(F)cc1
microsomal CLint (rat, liver microsomes; 1 µM): > 200 µL/min/mg

O=c1ccc2ccc(O)cc2o1
scaled CLint (rat, liver S9; 2 µM, pH 7.4): 787 mL/min/kg

Cc1cccnc1C(=O)Nc1ccc(N2C(=O)c3cccc(Cl)c3C2=O)c(Cl)c1
scaled CLint (rat, liver microsomes; 1 µM, pH 7.4): 95.9 mL/min/kg

CC(C)N1Cc2cc(C(F)(F)F)ncc2C2=CN=C(NCc3c(F)ccc4c3CCO4)N3C=NC(C1=O)C23 (stereo not drawn)
scaled CLint (rat, liver microsomes; 100 µM, 30 min): 18.9 mL/min/kg

COc1ccc(-c2nc3ccccn3c2N(C)c2ccc(F)cc2)nc1
hepatocyte CLint (rat, hepatocytes): > 300 µL/min/10⁶ cells

CC(F)(F)CN1Cc2cc(C(F)(F)F)ncc2C2=CN=C(NCc3c(F)ccc4c3CCO4)N3C=NC(C1=O)C23 (stereo not drawn)
scaled CLint (rat, liver microsomes; 100 µM, 30 min): 16.6 mL/min/kg

COc1ccc(-c2nc3ccc(OC)cn3c2Nc2ccc(F)cc2)nc1
hepatocyte CLint (rat, hepatocytes): 76 µL/min/10⁶ cells

CS(=O)(=O)c1ccc(-c2cnc(N)c(-c3ccc(C(F)(F)F)nc3)c2)cc1
microsomal CLint (male rat, liver microsomes; 1 µM): < 11.6 µL/min/mg

COc1ccc(-c2nc3ccc(OC)cn3c2N(C)c2ccc(F)cc2)nc1
hepatocyte CLint (rat, hepatocytes): > 300 µL/min/10⁶ cells

O=C(Nc1ccc(N2C(=O)c3cccc(Cl)c3C2=O)c(Cl)c1)c1ncccc1Cl
scaled CLint (rat, liver microsomes; 1 µM, pH 7.4): 39.9 mL/min/kg

CCOc1c(O)cc(Br)c2c1CN1CCc3cc(OCC(F)F)c(O)cc3[C@@H]1C2
scaled CLint (rat, liver S9; 2 µM, pH 7.4): 902 mL/min/kg

c1ccc(-c2nc3n(c2-c2ccncc2)CCC3)nc1
hepatocyte CLint (rat, hepatocytes): 4.8 µL/min/10⁶ cells
